Measured values: ChEMBL document CHEMBL1157464, “1-[(3-Aryloxy-3-aryl)propyl]-1H-imidazoles, new imidazoles with potent activity against Candida albicans and dermatophytes. Synthesis, structure-activity relationship, and molecular modeling studies” (J Med Chem, 2008)
Values after ≈ are worked out from the molar mass of the structure shown.

Legend:
Candida albicans [1] = experiment: Antifungal activity against fluconazole-resistant Candida albicans isolated from oropharyngeal or vaginal disease patient after 48 hrs by broth microdilution test; type: functional
Arthrodermataceae [2] = experiment: Antifungal activity against dermatophytes at 28 degC after 48 to 96 hrs by broth microdilution test
Arthrodermataceae [3] = experiment: Antifungal activity against dermatophytes at 28 degC after 5 days by broth microdilution test; settings: for MFC: Arthrodermataceae
Arthrodermataceae [4] = experiment: Antifungal activity against dermatophytes at 28 degC after 7 days by broth microdilution test; type: functional; settings: 168 h
Summary of the method: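 Ten clinical isolates (two M. canis, five M. gypseum, three T. mentagrophytes) tested by NCCLS M38-A broth microdilution in MOPS-buffered RPMI 1640, pH 7.0, over 0.25–128 µg/mL. Conidial/hyphal suspension from PDA slants (28 °C, 7 days) adjusted to 65–70% transmittance at OD530, then diluted 1:50.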

Candida albicans [5] = experiment: Antifungal activity against Candida albicans ATCC 10261 at 35 degC after 48 hrs by broth microdilution test; type: functional; settings: for MIC50: read-out: MIC50
Summary of the method: (§1)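 Broth microdilution per NCCLS M27-A2. Stocks in 100% DMSO, diluted in RPMI 1640 with 0.165 M MOPS at pH 7.0; final range 0.25–128 µg/mL. Inoculum 1000–5000 cells/mL from SDA subcultures. […] C. parapsilosis ATCC22019 served as QC strain.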

Candida albicans [6] = experiment: Antifungal activity against fluconazole-sensitive Candida albicans Fe40 at 35 degC after 48 hrs by broth microdilution test; type: functional; summary of the method: as §1
Candida albicans [7] = experiment: Antifungal activity against Candida albicans ATCC 10261 at 35 degC after 48 to 96 hrs by broth microdilution test; type: functional
Summary of the method: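 Minimal fungicidal concentration for Candida. […] MFC is the lowest concentration allowing fewer than two colonies (99% killing).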

Candida parapsilosis = experiment: Antifungal activity against Candida parapsilosis ATCC 22019 at 35 degC after 48 hrs by broth microdilution test; type: functional; settings: Lodderomyces parapsilosis, ATCC 22019, 48 h; for MFC: read-out: MFC; for MIC: read-out: MIC; summary of the method: as §1
[8] = Cytotoxicity against human K562 cells after assessed as reduction of cell viability 24 hrs by MTT assay; type: cell-based
Summary of the method: (§2)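 U937 and K562 cells, from ATCC, plated at 5 × 10^4/mL in phenol-red-free RPMI-1640 with 20% FBS and penicillin/streptomycin. Compounds added 2 h later at 25–100 µg/mL, then 24 h at 37 °C. MTT at 1 mg/mL for 3 h, formazan dissolved in isopropanol with 0.1 N HCl, absorbance read at 570 nm. CC50 is the concentration reducing viability by 50% versus the drug-free control.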

[9] = Cytotoxicity against human U937 cells assessed as reduction of cell viability after 24 hrs by MTT assay; type: cell-based, U-937; summary of the method: as §2
[10] = Candida albicans, ATCC 10261, 48 h, read-out: MIC
[11] = Candida albicans, ATCC 10261, 48 h
[12] = Candida albicans, ATCC 10261, 48 h, read-out: MIC90
[13] = Candida albicans, ATCC 10261, read-out: MFC

SMILES	MIC (Arthrodermataceae [4]) [µg/mL]	MIC50 (Arthrodermataceae [4]) [µg/mL]	MIC90 (Arthrodermataceae [4]) [µg/mL]	MIC (Candida albicans [5]; [10]) [µg/mL]	MIC50 (Candida albicans [5]; [11]) [µg/mL]	MIC90 (Candida albicans [5]; [12]) [µg/mL]	MIC (Candida parapsilosis) [µg/mL]	MFC50 (Arthrodermataceae [2]) [µg/mL]	MFC90 (Arthrodermataceae [3]) [µg/mL]	MFC (Arthrodermataceae [3]) [µg/mL]	MFC50 (Candida albicans [7]) [µg/mL]	MFC90 (Candida albicans [7]) [µg/mL]	MFC (Candida albicans [7]; [13]) [µg/mL]	MFC (Candida parapsilosis) [µg/mL]	CC50 at 24 h [8] [µM]	CC50 at 24 h [9] [µM]	other results
CCC(C)n1ncn(-c2ccc(N3CCN(c4ccc(OC[C@@H]5CO[C@@](Cn6cncn6)(c6ccc(Cl)cc6Cl)O5)cc4)CC3)cc2)c1=O (some centres undefined) [ITRACONAZOLE]	0.14 (≈ 0.198 µM)	0.125 (≈ 0.177 µM)	0.25 (≈ 0.354 µM)	0.5 (≈ 0.709 µM)	0.5 (≈ 0.709 µM)	1 (≈ 1.42 µM)	0.06 (≈ 0.085 µM)	1 (≈ 1.42 µM)	2 (≈ 2.83 µM)	1.4 (≈ 1.98 µM)	>1	>1	> 1	0.25 (≈ 0.354 µM)			MIC (Candida albicans [1]): 16 µg/mL (≈ 22.7 µM); MIC (Candida albicans [6]): 0.031 µg/mL (≈ 0.0439 µM)
Clc1ccc(OC(CCn2cncn2)c2ccccc2)c(Cl)c1 (centres undefined)	22.4 (≈ 64.3 µM)	16 (≈ 45.9 µM)	32 (≈ 91.9 µM)	> 128	> 128	> 128	32 (≈ 91.9 µM)	32 (≈ 91.9 µM)	64 (≈ 184 µM)	44.8 (≈ 129 µM)	>128	>128	> 128	64 (≈ 184 µM)			
CCc1ccc(OC(CCn2ccnc2)c2ccc(Cl)cc2)cc1 (centres undefined)				6.5 (≈ 19.1 µM)	8 (≈ 23.5 µM)	8 (≈ 23.5 µM)	8 (≈ 23.5 µM)				8 (≈ 23.5 µM)	16 (≈ 46.9 µM)	12.5 (≈ 36.7 µM)	16 (≈ 46.9 µM)	185	265	
Cc1ccc(C(CCn2ccnc2)Oc2ccc(C)cc2Cl)cc1 (centres undefined)				6.5 (≈ 19.1 µM)	8 (≈ 23.5 µM)	8 (≈ 23.5 µM)	4 (≈ 11.7 µM)				32 (≈ 93.9 µM)	32 (≈ 93.9 µM)	24 (≈ 70.4 µM)	8 (≈ 23.5 µM)	123	151	
Clc1ccc(OC(CCn2ccnc2)c2ccc(Cl)cc2)cc1 (centres undefined)				5.5 (≈ 15.8 µM)	4 (≈ 11.5 µM)	8 (≈ 23 µM)	4 (≈ 11.5 µM)				16 (≈ 46.1 µM)	32 (≈ 92.2 µM)	21.5 (≈ 61.9 µM)	8 (≈ 23 µM)	265	327	MIC (Candida albicans [1]): 8 µg/mL (≈ 23 µM); MIC (Candida albicans [6]): 4 µg/mL (≈ 11.5 µM)
Cc1ccc(OC(CCn2ccnc2)c2ccccc2)cc1 (racemic)	17.2 (≈ 58.8 µM)	16 (≈ 54.7 µM)	32 (≈ 109 µM)		8 (≈ 27.4 µM)		2 (≈ 6.84 µM)	32 (≈ 109 µM)	32 (≈ 109 µM)	28.8 (≈ 98.5 µM)	16 (≈ 54.7 µM)	16 (≈ 54.7 µM)		16 (≈ 54.7 µM)	95.9	141	MIC (Candida albicans [5]): 9.4 µg/mL (≈ 32.1 µM); MIC90 (Candida albicans [5]): 16 µg/mL (≈ 54.7 µM); MFC (Candida albicans [7]): 13.6 µg/mL (≈ 46.5 µM)

Further molecules by falling MIC50 (Candida albicans [5]; [11]), results first:

MIC (Arthrodermataceae [4]) [µg/mL]	MIC50 (Arthrodermataceae [4]) [µg/mL]	MIC90 (Arthrodermataceae [4]) [µg/mL]	MIC (Candida albicans [5]; [10]) [µg/mL]	MIC50 (Candida albicans [5]; [11]) [µg/mL]	MIC90 (Candida albicans [5]; [12]) [µg/mL]	MIC (Candida parapsilosis) [µg/mL]	SMILES	MFC50 (Arthrodermataceae [2]) [µg/mL]	MFC90 (Arthrodermataceae [3]) [µg/mL]	MFC (Arthrodermataceae [3]) [µg/mL]	MFC50 (Candida albicans [7]) [µg/mL]	MFC90 (Candida albicans [7]) [µg/mL]	MFC (Candida albicans [7]; [13]) [µg/mL]	MFC (Candida parapsilosis) [µg/mL]	CC50 at 24 h [8] [µM]	CC50 at 24 h [9] [µM]	other results
9.2 (≈ 24.9 µM)	8 (≈ 21.7 µM)	16 (≈ 43.4 µM)	57.1 (≈ 155 µM)	64 (≈ 173 µM)	64 (≈ 173 µM)	2 (≈ 5.42 µM)	CC(C)(C)c1ccc(OC(CCn2ccnc2)c2ccc(Cl)cc2)cc1 (centres undefined)	16 (≈ 43.4 µM)	32 (≈ 86.7 µM)	26 (≈ 70.5 µM)	64 (≈ 173 µM)	64 (≈ 173 µM)	64 (≈ 173 µM)	4 (≈ 10.8 µM)			
24.1 (≈ 86.6 µM)	16 (≈ 57.5 µM)	32 (≈ 115 µM)	62.7 (≈ 225 µM)	32 (≈ 115 µM)	128 (≈ 460 µM)	16 (≈ 57.5 µM)	c1ccc(OC(CCn2ccnc2)c2ccccc2)cc1 (centres undefined)	64 (≈ 230 µM)	64 (≈ 230 µM)	56.5 (≈ 203 µM)	64 (≈ 230 µM)	128 (≈ 460 µM)	83.2 (≈ 299 µM)	32 (≈ 115 µM)	220	201	
12 (≈ 33.2 µM)	8 (≈ 22.1 µM)	16 (≈ 44.3 µM)	3.15 (≈ 8.72 µM)	4 (≈ 11.1 µM)	4 (≈ 11.1 µM)	1 (≈ 2.77 µM)	Cc1ccc(C(CCn2ccnc2)Oc2ccc(Cl)cc2Cl)cc1 (centres undefined)	16 (≈ 44.3 µM)	32 (≈ 88.6 µM)	24 (≈ 66.4 µM)	8 (≈ 22.1 µM)	16 (≈ 44.3 µM)	8.4 (≈ 23.3 µM)	4 (≈ 11.1 µM)	97	150	
